Measurements as given in ChEMBL document CHEMBL3603828, “Imine/amide-imidazole conjugates derived from 5-amino-4-cyano-N1-substituted benzyl imidazole: Microwave-assisted synthesis and anticancer activity via selective topoisomerase-II-α inhibition” (Bioorg Med Chem, 2015).
Calls of active or inactive are those of the source. The calls are words filed in the database; no cut-off is given here.

Assays:
[1] = Antiproliferative activity against human H460 cells by MTT assay; type: functional, cell-based; details: NCI-H460
Procedure, shortened: (§1)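 Cells from NCCS were grown in DMEM with 10% FBS and antibiotics at 37 °C under 5% CO₂. They were seeded at 8000 cells/well after trypan blue counting. Compounds were made up as 100 mM DMSO stocks and diluted in serum-free DMEM. MTT was added and cells were held 4 h at room temperature in the dark. Formazan was dissolved in DMSO and read at 570 nm. Values are averages of three independent experiments, each run in triplicate.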

[2] = tested on: PBMC; test: Cytotoxic activity against human PBMC by MTT assay; type: cell-based
Procedure, shortened: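 Human peripheral blood mononuclear cells served as the normal control in an MTT read-out. Formazan was formed over 4 h at room temperature in the dark, dissolved in DMSO and read at 570 nm. Results are mean SD of three independent experiments.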

[3] = tested on: HepG2; test: Antiproliferative activity against human HepG2 cells by MTT assay; type: functional, cell-based; procedure, shortened: as §1
[4] = tested on: A549; test: Antiproliferative activity against human A549 cells by MTT assay; type: functional, cell-based; procedure, shortened: as §1
[5] = tested on: A549; test: Induction of mitochondrial membrane depolarization in human A549 cells at 1 to 25 uM incubated for 24 hrs by JC1 staining based assay; type: functional, cell-based
Procedure, shortened: (§2)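 Cells were seeded at 8000 per well and treated for 24 h. JC-1 dye was added directly to the medium for 30 min at 37 °C, then excess dye was washed off with PBS. Membrane potential was read as the OD590/OD527 ratio.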

[6] = tested on: HepG2; test: Induction of ROS generation in human HepG2 cells at 1 to 25 uM incubated for 24 hrs by DHE staining based assay; type: functional, cell-based
Procedure, shortened: (§3)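 Cells were seeded in DMEM/10% FBS at 8000 per well and treated for 24 h. They were washed with PBS, stained with DHE for 30 min at 37 °C and washed with ice-cold PBS. Fluorescence OD was then read on a microplate reader.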

[7] = tested on: HepG2; test: Induction of mitochondrial membrane depolarization in human HepG2 cells at 1 to 25 uM incubated for 24 hrs by JC1 staining based assay; type: functional, cell-based; procedure, shortened: as §2
[8] = target: T1, DNA topoisomerase 2-alpha (Homo sapiens, UniProt P11388); test: Inhibition of human topoisomerase-2 alpha assessed as reduction in enzyme-mediated kinetoplast DNA decatenation at 100 uM incubated for 30 mins by ethidium bromide staining based agarose gel electrophoresis method
T1 sequence (P11388 whole entry): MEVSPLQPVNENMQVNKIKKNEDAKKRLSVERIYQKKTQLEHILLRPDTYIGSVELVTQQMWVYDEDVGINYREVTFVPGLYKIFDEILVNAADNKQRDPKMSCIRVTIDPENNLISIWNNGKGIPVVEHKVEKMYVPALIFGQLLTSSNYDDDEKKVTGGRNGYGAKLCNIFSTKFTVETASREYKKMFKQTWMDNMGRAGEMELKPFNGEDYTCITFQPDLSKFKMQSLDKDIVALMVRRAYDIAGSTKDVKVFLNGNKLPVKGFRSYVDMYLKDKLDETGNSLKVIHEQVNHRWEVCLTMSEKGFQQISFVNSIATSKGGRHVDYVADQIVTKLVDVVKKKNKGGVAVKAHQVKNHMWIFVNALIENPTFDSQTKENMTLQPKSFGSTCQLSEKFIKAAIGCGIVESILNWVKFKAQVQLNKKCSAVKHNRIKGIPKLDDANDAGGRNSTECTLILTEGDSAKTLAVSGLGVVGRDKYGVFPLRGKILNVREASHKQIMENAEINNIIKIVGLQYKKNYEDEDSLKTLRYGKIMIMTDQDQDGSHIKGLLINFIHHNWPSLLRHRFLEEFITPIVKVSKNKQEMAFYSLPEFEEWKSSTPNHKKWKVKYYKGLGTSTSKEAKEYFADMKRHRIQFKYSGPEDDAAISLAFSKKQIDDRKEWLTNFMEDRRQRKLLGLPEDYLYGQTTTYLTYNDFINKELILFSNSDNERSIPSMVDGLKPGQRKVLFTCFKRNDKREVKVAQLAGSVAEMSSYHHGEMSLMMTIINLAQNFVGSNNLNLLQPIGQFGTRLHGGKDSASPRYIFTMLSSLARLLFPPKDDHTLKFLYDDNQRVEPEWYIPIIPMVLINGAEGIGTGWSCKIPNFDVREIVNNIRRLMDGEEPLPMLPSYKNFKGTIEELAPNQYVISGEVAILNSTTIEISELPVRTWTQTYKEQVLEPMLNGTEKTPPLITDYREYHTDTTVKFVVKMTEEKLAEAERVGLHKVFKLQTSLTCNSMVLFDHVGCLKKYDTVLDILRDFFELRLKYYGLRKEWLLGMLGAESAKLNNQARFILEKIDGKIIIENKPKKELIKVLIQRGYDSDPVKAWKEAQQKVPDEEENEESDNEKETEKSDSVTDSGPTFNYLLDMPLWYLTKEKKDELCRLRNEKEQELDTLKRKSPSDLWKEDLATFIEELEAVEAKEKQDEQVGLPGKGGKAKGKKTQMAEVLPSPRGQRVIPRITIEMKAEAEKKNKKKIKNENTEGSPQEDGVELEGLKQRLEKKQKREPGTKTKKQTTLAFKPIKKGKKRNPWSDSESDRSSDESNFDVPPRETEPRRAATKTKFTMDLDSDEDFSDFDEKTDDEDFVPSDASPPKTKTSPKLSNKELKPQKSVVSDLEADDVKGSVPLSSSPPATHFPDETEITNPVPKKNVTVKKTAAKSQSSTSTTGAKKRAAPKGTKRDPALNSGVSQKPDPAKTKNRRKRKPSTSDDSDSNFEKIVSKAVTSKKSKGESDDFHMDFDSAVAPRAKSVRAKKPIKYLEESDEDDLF
Procedure, shortened: (§4)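 Reactions with 2–4 units purified human topoisomerase II and 150 ng kDNA were set up on ice. Buffer was Tris-HCl pH 8 with NaCl, MgCl₂, DTT, BSA and ATP, and drug was 100 µM. Incubation was 30 min at 37 °C, then SDS and proteinase K for 15 min. Products were resolved on 1% agarose with ethidium bromide, visualized under UV and quantified.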

[9] = tested on: NCI-H460; test: Induction of mitochondrial membrane depolarization in human H460 cells at 1 to 25 uM incubated for 24 hrs by JC1 staining based assay; type: functional, cell-based; procedure, shortened: as §2
[10] = tested on: NCI-H460; test: Induction of ROS generation in human H460 cells at 1 to 25 uM incubated for 24 hrs by DHE staining based assay; type: functional, cell-based; procedure, shortened: as §3
[11] = target: T1, DNA topoisomerase 2-alpha; test: Inhibition of human topoisomerase-2 alpha assessed as reduction in enzyme-mediated kinetoplast DNA decatenation incubated for 30 mins by ethidium bromide staining based agarose gel electrophoresis method; procedure, shortened: as §4
[12] = tested on: A549; test: Induction of ROS generation in human A549 cells at 1 to 25 uM incubated for 24 hrs by DHE staining based assay; type: functional, cell-based; procedure, shortened: as §3
[13] = target: T2, DNA topoisomerase 1 (Homo sapiens) (UniProt P11387); test: Inhibition of human topoisomerase-1 assessed as reduction in enzyme-mediated DNA relaxation at 100 uM incubated for 30 mins by ethidium bromide staining based agarose gel electrophoresis method
T2 sequence (whole entry): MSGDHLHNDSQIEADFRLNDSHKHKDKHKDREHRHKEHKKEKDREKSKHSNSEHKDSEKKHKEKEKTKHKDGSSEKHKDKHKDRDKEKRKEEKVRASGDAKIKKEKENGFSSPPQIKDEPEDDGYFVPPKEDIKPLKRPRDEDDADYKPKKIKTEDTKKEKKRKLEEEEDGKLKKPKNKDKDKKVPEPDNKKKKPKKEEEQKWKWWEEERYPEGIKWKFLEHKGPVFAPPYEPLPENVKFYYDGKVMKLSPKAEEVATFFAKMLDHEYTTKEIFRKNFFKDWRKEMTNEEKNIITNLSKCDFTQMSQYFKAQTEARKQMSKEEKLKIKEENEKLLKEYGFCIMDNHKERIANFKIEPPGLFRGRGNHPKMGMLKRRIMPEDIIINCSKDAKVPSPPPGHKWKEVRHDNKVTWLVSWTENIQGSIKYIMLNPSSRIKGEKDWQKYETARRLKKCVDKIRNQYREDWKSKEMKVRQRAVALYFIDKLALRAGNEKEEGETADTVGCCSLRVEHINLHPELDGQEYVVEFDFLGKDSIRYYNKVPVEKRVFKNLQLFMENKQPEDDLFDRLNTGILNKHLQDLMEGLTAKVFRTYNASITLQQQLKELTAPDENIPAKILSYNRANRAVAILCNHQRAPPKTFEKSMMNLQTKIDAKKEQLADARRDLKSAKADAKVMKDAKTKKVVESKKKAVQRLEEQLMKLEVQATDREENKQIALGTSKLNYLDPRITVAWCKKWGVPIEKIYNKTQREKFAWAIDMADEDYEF
Procedure, shortened: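 Purified human Topo I was used with 250 ng supercoiled DNA. Buffer was Tris-HCl pH 7.9 with EDTA, NaCl, BSA, spermidine and glycerol. Compound was 100 µM in DMSO, with 30 min incubation at 37 °C. Reactions were stopped with SDS and proteinase K at 70 °C for 15 min. Products were run on 1% agarose in TAE.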

Compound | IC50 [3] | IC50 [4] | inhibition [8] | IC50 [11] | inhibition [13] | IC50 [1] | Activity [2] | Activity [5] | Activity [6] | Activity [7] | Activity [9] | Activity [10] | Activity [12]
N#Cc1ncn(Cc2ccccc2Cl)c1/N=C/c1cc(Cl)cc(Cl)c1O | 12 µM | 7.5 µM | Active | 34.9 µM | inactive | 11.2 µM | Non-toxic | Active | Dose-dependent effect | Active | Active | Dose-dependent effect | Dose-dependent effect
N#Cc1ncn(Cc2ccccc2Cl)c1/N=C/c1c[nH]c2ccccc12 | 15 µM | 10.9 µM | Active | – | – | 14.6 µM | Non-toxic | – | – | – | – | – | –
COc1ccc(OC)c(/C=N/c2c(C#N)ncn2Cc2ccccc2Cl)c1 | 20 µM | 18 µM | – | – | – | 28.3 µM | Non-toxic | – | – | – | – | – | –
COc1cc([C@@H]2c3cc4c(cc3[C@@H](O[C@@H]3O[C@@H]5CO[C@@H](C)O[C@H]5[C@H](O)[C@H]3O)[C@H]3COC(=O)[C@H]23)OCO4)cc(OC)c1O [ETOPOSIDE] | 20.9 µM | 18.2 µM | Active | – | – | > 30 µM | Non-toxic | – | – | – | – | – | –

Further lines, with some results ahead:

IC50 [3] | IC50 [4] | inhibition [8] | IC50 [11] | inhibition [13] | Compound | IC50 [1] | Activity [2] | Activity [5] | Activity [6] | Activity [7] | Activity [9] | Activity [10] | Activity [12]
38.2 µM | 35.1 µM | – | – | – | N#Cc1ncn(Cc2ccccc2Cl)c1/N=C/c1ccc(O)cc1 | > 40 µM | Non-toxic | – | – | – | – | – | –
31 µM | 30.8 µM | – | – | – | N#Cc1ncn(Cc2ccccc2Cl)c1/N=C/c1ccc(Cl)cc1 | 28.1 µM | Non-toxic | – | – | – | – | – | –
> 50 µM | > 50 µM | – | – | – | COc1ccc(/C=N/c2c(C#N)ncn2Cc2ccccc2Cl)cc1OC | – | Non-toxic | – | – | – | – | – | –
40 µM | 37 µM | – | – | – | N#Cc1ncn(Cc2ccccc2Cl)c1/N=C/c1ccccc1[N+](=O)[O-] | – | Non-toxic | – | – | – | – | – | –
> 40 µM | 39 µM | – | – | – | COc1cc(/C=N/c2c(C#N)ncn2Cc2ccccc2Cl)ccc1O | – | Non-toxic | – | – | – | – | – | –
